Measurements taken from ChEMBL document CHEMBL4406804, “Discovery of a Potent Steroidal Glucocorticoid Receptor Antagonist with Enhanced Selectivity against the Progesterone and Androgen Receptors (OP-3633)” (J Med Chem, 2019).
In brackets after ≈: the same amount, converted by molar mass.

What was measured:
[1] = Solubility of compound in fasted state simulated gastric fluid at pH 1.2; type: physicochemical
Glucocorticoid receptor = molecular target: T1, Glucocorticoid receptor (Homo sapiens, UniProt P04150); assay: Antagonist activity at human glucocorticoid receptor expressed in CHO-K1 cells harboring firefly luciferase gene after 20 hrs by One-Glo luciferase reporter gene assay; type: cell-based
T1 sequence (P04150 whole entry): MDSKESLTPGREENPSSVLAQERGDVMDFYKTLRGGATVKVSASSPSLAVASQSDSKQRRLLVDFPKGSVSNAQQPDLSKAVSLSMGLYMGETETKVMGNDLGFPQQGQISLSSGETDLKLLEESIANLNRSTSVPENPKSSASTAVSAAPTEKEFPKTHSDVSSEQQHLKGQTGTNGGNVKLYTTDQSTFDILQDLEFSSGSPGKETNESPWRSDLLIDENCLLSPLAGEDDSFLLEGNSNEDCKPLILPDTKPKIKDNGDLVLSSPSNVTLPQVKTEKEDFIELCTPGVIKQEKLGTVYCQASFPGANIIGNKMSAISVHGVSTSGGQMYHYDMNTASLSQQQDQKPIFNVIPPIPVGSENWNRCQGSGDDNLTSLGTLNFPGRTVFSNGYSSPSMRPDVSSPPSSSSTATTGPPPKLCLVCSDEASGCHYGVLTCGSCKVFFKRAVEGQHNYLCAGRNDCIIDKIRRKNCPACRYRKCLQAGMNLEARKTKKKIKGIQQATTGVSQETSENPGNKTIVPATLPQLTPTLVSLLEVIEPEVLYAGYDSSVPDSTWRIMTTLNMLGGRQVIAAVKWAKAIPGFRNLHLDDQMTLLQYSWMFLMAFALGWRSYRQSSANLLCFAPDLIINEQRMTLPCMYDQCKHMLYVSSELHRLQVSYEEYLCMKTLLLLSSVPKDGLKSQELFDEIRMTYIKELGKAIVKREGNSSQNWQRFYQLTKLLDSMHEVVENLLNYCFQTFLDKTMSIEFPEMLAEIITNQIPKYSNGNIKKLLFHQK

[2] = Clearance in rat at 0.5 mg/kg, iv; type: ADME, organism-based; conditions: in vivo
Method in brief: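 Rat PK study. The iv dose of 0.5 mg/kg was given in 10% DMSO, 70% PEG 400 and 20% water. The oral dose of 5 mg/kg was given in 5% DMSO / 95% of 0.2% Tween 80 in 0.25% CMC, adjusted to pH 4 for one compound. Read-outs were CL, Vss, iv t1/2, F, Cmax and AUC.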

[3] = Solubility of compound in fasted state simulated intestinal fluid at pH 6.5; type: physicochemical
Progesterone receptor = molecular target: T2, Progesterone receptor (Homo sapiens, UniProt P06401); assay: Antagonist activity at human progesterone receptor expressed in CHO-K1 cells harboring firefly luciferase gene after 20 hrs by One-Glo luciferase reporter gene assay; type: cell-based
T2 sequence (P06401 whole entry): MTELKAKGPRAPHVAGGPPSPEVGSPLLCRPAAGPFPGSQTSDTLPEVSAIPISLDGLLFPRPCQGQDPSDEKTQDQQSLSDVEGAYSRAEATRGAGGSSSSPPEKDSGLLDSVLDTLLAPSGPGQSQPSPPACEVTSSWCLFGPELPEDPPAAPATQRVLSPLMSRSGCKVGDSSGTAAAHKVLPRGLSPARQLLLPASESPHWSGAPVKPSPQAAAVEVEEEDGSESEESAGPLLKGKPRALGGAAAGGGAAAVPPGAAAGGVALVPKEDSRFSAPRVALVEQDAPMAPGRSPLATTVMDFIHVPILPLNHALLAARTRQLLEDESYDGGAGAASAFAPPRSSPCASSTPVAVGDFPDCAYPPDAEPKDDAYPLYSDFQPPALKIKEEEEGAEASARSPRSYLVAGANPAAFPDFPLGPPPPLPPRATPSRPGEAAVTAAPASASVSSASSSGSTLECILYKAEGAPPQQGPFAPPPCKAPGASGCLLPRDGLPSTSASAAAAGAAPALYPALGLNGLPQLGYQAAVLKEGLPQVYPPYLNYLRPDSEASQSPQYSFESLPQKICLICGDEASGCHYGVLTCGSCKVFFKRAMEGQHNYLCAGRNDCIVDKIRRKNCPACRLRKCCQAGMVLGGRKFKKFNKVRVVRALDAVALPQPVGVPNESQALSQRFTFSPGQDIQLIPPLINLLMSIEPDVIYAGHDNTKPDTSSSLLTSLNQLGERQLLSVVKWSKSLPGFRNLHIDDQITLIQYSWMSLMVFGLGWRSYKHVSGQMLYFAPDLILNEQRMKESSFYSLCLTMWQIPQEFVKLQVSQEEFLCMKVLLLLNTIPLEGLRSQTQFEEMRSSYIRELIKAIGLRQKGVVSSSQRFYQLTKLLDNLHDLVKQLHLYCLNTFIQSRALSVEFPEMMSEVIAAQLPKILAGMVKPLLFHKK
Method in brief: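 Cell-based luciferase reporter assays for GR, AR and PR, run in agonist and antagonist modes. Potency and Emax are averages of at least two determinations, reported with SD.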

[4] = Clearance in mini-pig at 0.5 mg/kg, iv; type: ADME, organism-based, Sus scrofa domesticus; conditions: in vivo
Androgen receptor = molecular target: T3, Androgen receptor (Homo sapiens, UniProt P10275); assay: Agonist activity at human androgen receptor in human LNCAP cells harboring firefly luciferase gene after 20 hrs by One-Glo luciferase reporter gene assay; type: cell-based
T3 sequence (P10275 whole entry): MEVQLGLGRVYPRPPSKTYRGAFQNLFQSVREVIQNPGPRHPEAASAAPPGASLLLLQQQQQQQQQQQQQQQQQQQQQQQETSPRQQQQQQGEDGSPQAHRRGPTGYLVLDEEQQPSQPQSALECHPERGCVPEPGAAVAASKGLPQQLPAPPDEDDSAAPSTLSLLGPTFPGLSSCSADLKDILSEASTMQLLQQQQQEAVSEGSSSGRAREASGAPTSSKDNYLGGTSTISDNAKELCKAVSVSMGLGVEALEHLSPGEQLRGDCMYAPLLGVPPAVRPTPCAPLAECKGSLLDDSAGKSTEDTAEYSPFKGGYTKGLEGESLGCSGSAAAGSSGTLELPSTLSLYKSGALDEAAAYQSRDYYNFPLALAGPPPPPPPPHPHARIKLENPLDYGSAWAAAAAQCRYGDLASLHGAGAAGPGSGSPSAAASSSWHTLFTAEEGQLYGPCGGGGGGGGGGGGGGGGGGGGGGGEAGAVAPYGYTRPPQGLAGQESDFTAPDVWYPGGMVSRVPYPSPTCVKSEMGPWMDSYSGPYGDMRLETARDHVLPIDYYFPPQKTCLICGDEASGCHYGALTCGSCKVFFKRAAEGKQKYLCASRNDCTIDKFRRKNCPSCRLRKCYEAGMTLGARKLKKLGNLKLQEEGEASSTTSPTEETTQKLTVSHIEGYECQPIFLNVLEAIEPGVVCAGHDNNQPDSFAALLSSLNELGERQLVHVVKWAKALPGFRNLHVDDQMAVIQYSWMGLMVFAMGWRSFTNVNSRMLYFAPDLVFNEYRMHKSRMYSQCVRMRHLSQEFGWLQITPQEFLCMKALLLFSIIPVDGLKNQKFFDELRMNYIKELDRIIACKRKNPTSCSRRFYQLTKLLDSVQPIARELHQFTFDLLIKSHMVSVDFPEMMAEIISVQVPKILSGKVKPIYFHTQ

CC#C[C@]1(O)CC[C@H]2[C@@H]3CCC4=CC(=O)CC[C@]4(C)[C@H]3[C@@H](c3ccc(N(C)C)cc3)C[C@@]21C
solubility [1]: 1130 µM (≈ 504 µg/mL) | IC50 (Glucocorticoid receptor): 29 nM | clearance [2]: 51.7 mL/min/kg | solubility [3]: 59.5 µM (≈ 26.5 µg/mL) | IC50 (Progesterone receptor): 1140 nM | clearance [4]: 12.5 mL/min/kg | EC50 (Androgen receptor): > 2500 nM
